These results are taken from ChEMBL document CHEMBL1141560, “Alpha,beta-cyclic-beta-benzamido hydroxamic acids: novel templates for the design, synthesis, and evaluation of selective inhibitors of TNF-alpha converting enzyme (TACE)” (Bioorg Med Chem Lett, 2008).

Holding throughout (type): ADME, organism-based
Data set [1] can be described thus: Oral bioavailability in rat at 5.0 mg/kg. The note with it: in vivo. The essentials: (§1)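 Rats given 5.0 mg/kg IV or PO by n-in-1 cassette dosing; three animals per dosing group, parameters reported as the group average.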
A short description of data set [2]: Clearance in rat at 5.0 mg/kg, iv. On the set-up: dose 5 mg/kg, route intravenous. The note with it: in vivo. The essentials: as §1
Data set [3] is described as follows: AUC in rat at 5.0 mg/kg, iv. On the set-up: dose 5 mg/kg, route intravenous. The note with it: plasma. Put shortly:
as §1

The nature of data set [4]: Half life in rat at 5.0 mg/kg, iv. More on the design: dose 5 mg/kg, route intravenous. The note with it: in vivo. Put shortly: as §1
Data set [5] in a line: AUC in rat at 5.0 mg/kg, po. The note with it: plasma. More on the design: dose 5 mg/kg, route oral. The essentials: as §1
Data set [6] in a line: Volume of distribution at steady state in rat at 5.0 mg/kg, iv. More on the design: dose 5 mg/kg, route intravenous. The note with it: in vivo, read-out: Vdss. Put shortly: as §1
Data set [7] can be described thus: Half life in rat at 5.0 mg/kg, po. More on the design: dose 5 mg/kg, route oral. The note with it: in vivo. The essentials: as §1
The nature of data set [8]: Oral bioavailability in rat. The conditions noted are these: in vivo.
A short description of data set [9]: AUC in rat at […], po. More on the design: dose 3.3 mg/kg, route oral. The conditions noted are these: plasma.
Data set [10] in a line: Half life in rat at […], iv. The note with it: in vivo. More on the design: dose 3.3 mg/kg, route intravenous.
Data set [11] in a line: Half life in rat at […], po. More on the design: dose 3.3 mg/kg, route oral. The conditions noted are these: in vivo.
Data set [12] is described as follows: Clearance in rat at […], iv. On the set-up: dose 3.3 mg/kg, route intravenous. The conditions noted are these: in vivo.
Data set [13] is described as follows: Oral bioavailability in rat at […]. The note with it: in vivo.
Data set [14] in a line: Volume of distribution at steady state in rat at […], iv. The note with it: in vivo, read-out: Vdss. More on the design: dose 3.3 mg/kg, route intravenous.
A short description of data set [15]: AUC in rat at […], iv. On the set-up: dose 3.3 mg/kg, route intravenous. The conditions noted are these: plasma.

As to `Cc1cc(COc2ccc(C(=O)N[C@@H]3COC[C@@H]3C(=O)NO)cc2)c2ccccc2n1`, in data set [1], the bioavailability worked out at 21%. Besides, the clearance in [2] is 38.3 mL/min/kg. Further, the AUC in data set [3] was 4.06 µM·h; in [5] it was 0.846 µM·h. Also, the half-life in data set [4] was 2.1 h; in [7], 2.9 h. Also, in data set [6], the Vd was 0.8 L/kg.

As to `Cc1cc(COc2ccc(C(=O)N[C@@H]3CN(S(C)(=O)=O)C[C@@H]3C(=O)NO)cc2)c2ccccc2n1`, the bioavailability in data set [8] turned out to be 3%.

With `C#CCN1C[C@H](C(=O)NO)[C@H](NC(=O)c2ccc(OCc3cc(C)nc4ccccc34)cc2)C1`, the AUC in data set [9] was 0.567 µM·h; in [15], 2.23 µM·h. Besides, the half-life in data set [10] is 2.9 h; in data set [11] it was 3.1 h. This compound gave a clearance in data set [12] of 55 mL/min/kg. Moreover, the bioavailability in data set [13] came out at 25%. Also, in data set [14], the Vd was found to be 1.7 L/kg.

Usually bioavailability stands for dose-corrected exposure relative to a reference, in per cent. A low value points to little systemic uptake. By clearance is commonly meant the volume of plasma or blood freed of the substance per unit of time. The term AUC denotes concentration integrated over time. Low values mean low exposure, high ones high exposure. For orientation: half-life means the time in which the quantity being followed falls by half. A lower half-life goes with rapid decline.
